This passage reports zone of inhibition, inhibition zone (IZ) and Activity results from ChEMBL document CHEMBL1909541, “Hantzsch reaction: synthesis and characterization of some new 1,4-dihydropyridine derivatives as potent antimicrobial and antioxidant agents” (Eur J Med Chem, 2011).

The subject of data set [1] is Aspergillus flavus. Put plainly: Antifungal activity against Aspergillus flavus MTCC 3306 at 0.5 mg/mL after 72 hrs by agar-well diffusion method. The class given is functional. The note with it: MTCC 3306, 72 h, read-out: DIZ. Summed up: (§1)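 Fungal spore suspensions made in normal saline were spread onto agar adjusted to pH 5.7, then dried 1 h at 37 °C. Wells were cut and loaded with test compounds in DMSO at different concentrations, with a DMSO control. Plates run in triplicate at 25 °C for 72 h. Read-out was inhibition zone diameter.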

In data set [2] the test system is Aspergillus flavus. Briefly: Antifungal activity against Aspergillus flavus MTCC 3306 at 1 mg/mL after 72 hrs by agar-well diffusion method. The class given is functional. Conditions: MTCC 3306, 72 h, read-out: DIZ. Summed up:
as §1

Data set [3] relates to Candida albicans. Put plainly: Antifungal activity against Candida albicans MTCC 3017 at 0.5 mg/mL after 72 hrs by agar-well diffusion method. The class given is functional. The note with it: MTCC 3017, 72 h, read-out: DIZ. Summed up: as §1
For data set [4], the system named is Pseudomonas aeruginosa. Put plainly: Antibacterial activity against Pseudomonas aeruginosa ATCC 27853 at 0.25 mg/mL after 24 hrs by agar-well diffusion method. The class given is functional. Conditions: ATCC 27853, 24 h, read-out: IZ. Summed up:
(§2)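 Well diffusion on Mueller-Hinton agar seeded with 24 h old cultures. Test compounds dissolved in DMSO at 1, 0.5 and 0.25 mg/mL. 6 mm wells were punched with a sterile cork borer, test solutions added, and plates incubated 24 h at 37 °C.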

Data set [5] has as its system Escherichia coli. Put plainly: Antibacterial activity against Escherichia coli ATCC 25922 at 1 mg/mL after 24 hrs by agar-well diffusion method. Conditions: ATCC 25922, 24 h, read-out: IZ. The class given is functional. An outline of the steps: as §2
A short description of data set [6]: Antifungal activity against Chrysosporium keratinophilum MTCC 2827 at 0.5 mg/mL after 72 hrs by agar-well diffusion method. The class given is functional. Summed up:
as §1

Data set [7] has as its system Radical scavenging activity. Briefly: Antioxidant activity assessed as DPPH free radical scavenging activity at 100 uM after 30 mins. Format: functional. An outline of the steps: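 Sample brought to 1 mL with MeOH and mixed with 3 mL fresh 0.1 mM DPPH. Kept 30 min in the dark, then absorbance read at 517 nm. A DPPH control without sample was included. Scavenging (%) = [(Abs control − Abs sample)/Abs control] × 100.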

Data set [8] has as its system Escherichia coli. Briefly: Antibacterial activity against Escherichia coli ATCC 25922 at 0.5 mg/mL after 24 hrs by agar-well diffusion method. The note with it: ATCC 25922, 24 h, read-out: IZ. The class given is functional. An outline of the steps:
as §2

Data set [9] relates to Candida albicans. Briefly: Antifungal activity against Candida albicans MTCC 3017 at 0.25 mg/mL after 72 hrs by agar-well diffusion method. The class given is functional. The note with it: MTCC 3017, 72 h, read-out: DIZ. Summed up:
as §1

A short description of data set [10]: Antifungal activity against Chrysosporium keratinophilum MTCC 2827 at 1 mg/mL after 72 hrs by agar-well diffusion method. The class given is functional. An outline of the steps:
as §1

Data set [11] relates to Mus musculus. Put plainly: Acute toxicity in Swiss albino mouse assessed as behavioral changes up to 3000 mg/kg, po in single dose measured up to 24 hrs. Format: organism-based. Set-up: dose 3000 mg/kg, route oral. Conditions: in vivo. Summed up:
(§3)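 Single oral dose per OECD acute oral toxicity guidelines, 250 to 3000 mg/kg, given as a fine suspension in double distilled water with Tween 80. Toxic symptoms and behavioral changes observed continuously for 4 h, then at 8, 12 and 24 h; deaths recorded.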

The subject of data set [12] is Pseudomonas aeruginosa. Put plainly: Antibacterial activity against Pseudomonas aeruginosa ATCC 27853 at 1 mg/mL after 24 hrs by agar-well diffusion method. The note with it: ATCC 27853, 24 h, read-out: IZ. The class given is functional. Summed up: as §2
Data set [13] relates to Mus musculus. Put plainly: Acute toxicity in Swiss albino mouse assessed as mortality up to 3000 mg/kg, po in single dose measured up to 24 hrs. Format: organism-based. Set-up: dose 3000 mg/kg, route oral. Conditions: in vivo. Summed up: as §3
The test system of data set [14] is Candida albicans. Briefly: Antifungal activity against Candida albicans MTCC 3017 at 1 mg/mL after 72 hrs by agar-well diffusion method. The class given is functional. The note with it: MTCC 3017, 72 h, read-out: DIZ. Summed up: as §1
Data set [15] has as its system Staphylococcus aureus. Put plainly: Antibacterial activity against Staphylococcus aureus ATCC 25923 at 0.5 mg/mL after 24 hrs by agar-well diffusion method. The class given is functional. The note with it: ATCC 25923, 24 h, read-out: IZ. Summed up: as §2
Data set [16] has as its system Escherichia coli. Put plainly: Antibacterial activity against Escherichia coli ATCC 25922 at 0.25 mg/mL after 24 hrs by agar-well diffusion method. The class given is functional. Conditions: ATCC 25922, 24 h, read-out: IZ. An outline of the steps: as §2
In data set [17] the test system is Pseudomonas aeruginosa. Put plainly: Antibacterial activity against Pseudomonas aeruginosa ATCC 27853 at 0.5 mg/mL after 24 hrs by agar-well diffusion method. The class given is functional. Conditions: ATCC 27853, 24 h, read-out: IZ. An outline of the steps:
as §2

Data set [18] relates to Aspergillus flavus. Briefly: Antifungal activity against Aspergillus flavus MTCC 3306 at 0.25 mg/mL after 72 hrs by agar-well diffusion method. The class given is functional. The note with it: MTCC 3306, 72 h, read-out: DIZ. Summed up:
as §1

A short description of data set [19]: Antifungal activity against Chrysosporium keratinophilum MTCC 2827 at 0.25 mg/mL after 72 hrs by agar-well diffusion method. Format: functional. An outline of the steps:
as §1

For data set [20], the system named is Staphylococcus aureus. Briefly: Antibacterial activity against Staphylococcus aureus ATCC 25923 at 1 mg/mL after 24 hrs by agar-well diffusion method. The class given is functional. Conditions: ATCC 25923, 24 h, read-out: IZ. Summed up: as §2
Data set [21] deals with Staphylococcus aureus. Briefly: Antibacterial activity against Staphylococcus aureus ATCC 25923 at 0.25 mg/mL after 24 hrs by agar-well diffusion method. Conditions: ATCC 25923, 24 h, read-out: IZ. The class given is functional. Summed up:
as §2

The test system of data set [22] is Mus musculus. Briefly: Acute toxicity in Swiss albino mouse assessed as behavioral changes at >2000 mg/kg, po in single dose measured up to 24 hrs. Format: organism-based. Conditions: in vivo. Summed up: as §3
Data set [23] has as its system Mus musculus. Briefly: Acute toxicity in Swiss albino mouse assessed as mortality at >2000 mg/kg, po in single dose measured up to 24 hrs. The class given is organism-based. Conditions: in vivo. An outline of the steps: as §3

Turning to `CCOC(=O)C1=C(C)NC(C)=C(C(=O)OCC)C1c1c[nH]nc1-c1ccc(-c2ccccc2)cc1`, the zone of inhibition at 500 µg/mL stood at 2 mm in [1]; 4 mm in data set [3]; 10 mm in [8]; 12 mm in data set [15]; 13 mm in data set [17]. Further, the zone of inhibition at 1000 µg/mL worked out at 5 mm in [2]; 13 mm in data set [5]; 17 mm in data set [12]; 6 mm in data set [14]; 16 mm in data set [20]. For the same molecule, the zone of inhibition at 250 µg/mL in data set [4] is 11 mm; in [9], 2 mm; in [16] it was 7 mm; in data set [18], 1 mm; in [21] it was 10 mm. Moreover, the figures for the inhibition zone (IZ) in data set [6], in data set [10] and in [19] were 0 mm, 3 mm and 0 mm, respectively. For the same molecule, the Activity is 65.3% in [7], “Non-toxic” in data set [11] and “Non-toxic” in data set [13].

As for `CCOC(=O)C1=C(C)NC(C)=C(C(=O)OCC)C1c1c[nH]nc1-c1ccc(Cl)cc1`, the zone of inhibition at 500 µg/mL in [1] is 0 mm; in data set [3] it was 2 mm; in data set [8] it was 12 mm; in data set [15], 10 mm; in [17], 13 mm. The zone of inhibition at 1000 µg/mL in data set [2] was 2 mm; in [5] it was 17 mm; in [12] it was 16 mm; in data set [14], 4 mm; in data set [20] it was 15 mm. In addition, the zone of inhibition at 250 µg/mL is 10 mm in [4]; 0 mm in data set [9]; 10 mm in [16]; 0 mm in data set [18]; 8 mm in data set [21]. The inhibition zone (IZ) in [6] was 0 mm; in data set [10] it was 3 mm; in [19], 0 mm. The Activity in [7] was 62.3%; in [22], “Toxic”; in data set [23], “Toxic”.

`CCOC(=O)C1=C(C)NC(C)=C(C(=O)OCC)C1c1c[nH]nc1-c1ccc(SC)cc1`: the zone of inhibition at 500 µg/mL stood at 0 mm in data set [1]; 0 mm in data set [3]; 12 mm in data set [8]; 12 mm in data set [15]; 11 mm in data set [17]. The zone of inhibition at 1000 µg/mL was found to be 0 mm in data set [2]; 17 mm in data set [5]; 14 mm in [12]; 0 mm in data set [14]; 16 mm in [20]. Moreover, the zone of inhibition at 250 µg/mL in [4] was 8 mm; in [9], 0 mm; in [16], 9 mm; in data set [18], 0 mm; in data set [21], 10 mm. Moreover, the inhibition zone (IZ) in [6], in [10] and in data set [19] was 0 mm each time. Moreover, the Activity in data set [7] is 61.1%; in data set [11], “Non-toxic”; in data set [13] it was “Non-toxic”.

On to `CCOC(=O)C1=C(C)NC(C)=C(C(=O)OCC)C1c1c[nH]nc1-c1cc(Cl)sc1Cl`, for which the zone of inhibition at 500 µg/mL in data set [1] turned out to be 3 mm; in [3], 2 mm; in data set [8] it was 10 mm; in data set [15], 9 mm; in [17], 12 mm. Further, the zone of inhibition at 1000 µg/mL in data set [2] was 4 mm; in data set [5], 16 mm; in data set [12], 15 mm; in data set [14], 5 mm; in data set [20], 13 mm. For the same molecule, the zone of inhibition at 250 µg/mL stood at 10 mm in [4]; 2 mm in [9]; 8 mm in data set [16]; 3 mm in [18]; 8 mm in [21]. Also, the figures for the inhibition zone (IZ) in [6], in data set [10] and in [19] were 2 mm, 5 mm and 2 mm, respectively. The Activity in [7] stood at 32%.

For `CCOC(=O)C1=C(C)NC(C)=C(C(=O)OCC)C1c1c[nH]nc1-c1ccc(OC)cc1`, the zone of inhibition at 500 µg/mL is 1 mm in data set [1]; 1 mm in [3]; 8 mm in data set [8]; 8 mm in data set [15]; 7 mm in data set [17]. Also, the zone of inhibition at 1000 µg/mL in data set [2] was found to be 2 mm; in data set [5], 12 mm; in [12] it was 10 mm; in data set [14], 3 mm; in [20] it was 13 mm. Also, the zone of inhibition at 250 µg/mL in [4] was determined as 5 mm; in [9], 2 mm; in [16], 5 mm; in data set [18], 0 mm; in data set [21] it was 6 mm. For the same molecule, the inhibition zone (IZ) came out at 2 mm in data set [6], 3 mm in [10] and 0 mm in data set [19]. Moreover, the Activity in data set [7] was found to be 30.3%.

For `COC(=O)C1=C(C)NC(C)=C(C(=O)OC)C1c1c[nH]nc1-c1ccc(-c2ccccc2)cc1`, the zone of inhibition at 500 µg/mL in data set [1] was 4 mm; in data set [3], 0 mm; in [8] it was 10 mm; in [15], 7 mm; in data set [17], 8 mm. Moreover, the zone of inhibition at 1000 µg/mL in data set [2] was found to be 5 mm; in data set [5], 13 mm; in data set [12], 10 mm; in data set [14], 0 mm; in data set [20], 9 mm. The zone of inhibition at 250 µg/mL was found to be 7 mm in [4]; 0 mm in data set [9]; 8 mm in data set [16]; 2 mm in data set [18]; 5 mm in data set [21]. The inhibition zone (IZ) was 2 mm in data set [6], 3 mm in data set [10] and 0 mm in [19]. Besides, in [7], the Activity was 25.3%.
